# Measurements taken from ChEMBL document CHEMBL1135707, “Identification of potent and selective mechanism-based inhibitors of the cysteine protease cruzain using solid-phase parallel synthesis” (J Med Chem, 2002).
# How the values were obtained:
# [1] = Aqueous solubility using UV analysis; assay type: physicochemical
# Summary of the method: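 Solubility measured by an outside lab after 2 h preincubation of inhibitor in pH 7.4 aqueous buffer at 37 °C. Quantitated by UV absorbance at 211 nm.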
# Cruzipain = Cruzipain (Trypanosoma cruzi, UniProt P25779); test: Inhibitory activity against cruzain, the major cysteine protease found in Trypanosoma cruzi
# Sequence of Cruzipain (P25779 whole entry): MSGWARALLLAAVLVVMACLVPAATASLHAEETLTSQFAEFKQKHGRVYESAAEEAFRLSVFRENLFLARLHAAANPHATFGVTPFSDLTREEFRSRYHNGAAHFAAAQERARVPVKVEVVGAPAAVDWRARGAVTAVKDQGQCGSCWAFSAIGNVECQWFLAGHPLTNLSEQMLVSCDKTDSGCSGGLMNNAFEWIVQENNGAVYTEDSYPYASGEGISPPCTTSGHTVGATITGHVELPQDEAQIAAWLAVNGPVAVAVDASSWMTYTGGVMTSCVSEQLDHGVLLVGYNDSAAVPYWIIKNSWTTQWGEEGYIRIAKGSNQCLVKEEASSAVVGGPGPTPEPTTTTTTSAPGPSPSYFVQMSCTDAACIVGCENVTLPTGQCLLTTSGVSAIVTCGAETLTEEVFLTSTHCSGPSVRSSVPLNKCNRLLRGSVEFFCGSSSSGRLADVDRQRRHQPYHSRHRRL
# Summary of the method: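 Enzyme and inhibitor (in DMSO) preincubated 5 min before substrate addition. Read at ex 355/em 450 nm at four time points in the linear region. Activity taken against no-inhibitor controls, run in duplicate. Ki obtained from Williams–Morrison tight-binding fit.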
# Cathepsin B = Cathepsin B (Homo sapiens, UniProt P07858); test: Inhibitory activity against human Cathepsin B
# Summary of the method: (§1)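 Buffer was 0.25 M sodium acetate pH 5.5 with 2 mM EDTA, 0.015% Brij-35 and 1 mM DTT. 5 min enzyme–inhibitor preincubation, ex 355/em 450 nm, duplicate wells. Ki obtained from Williams–Morrison fit.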
# Procathepsin L = Procathepsin L (Homo sapiens, UniProt P07711); test: Inhibitory activity against human Cathepsin L; summary of the method: as §1
# Sequence of Procathepsin L (P07711 whole entry): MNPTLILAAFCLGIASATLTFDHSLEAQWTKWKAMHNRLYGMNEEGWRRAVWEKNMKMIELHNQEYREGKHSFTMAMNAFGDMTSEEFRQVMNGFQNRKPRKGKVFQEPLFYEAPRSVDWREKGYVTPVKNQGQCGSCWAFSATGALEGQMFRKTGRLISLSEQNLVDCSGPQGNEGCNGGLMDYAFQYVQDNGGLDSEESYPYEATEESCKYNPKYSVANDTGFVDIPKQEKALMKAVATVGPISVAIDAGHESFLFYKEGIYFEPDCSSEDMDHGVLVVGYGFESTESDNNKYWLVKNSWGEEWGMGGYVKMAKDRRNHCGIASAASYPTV
Structure (SMILES),solubility [1] [µM],Ki (Cruzipain) [nM],Ki (Cathepsin B) [nM],Ki (Procathepsin L) [nM]
CCOC(=O)CCSCC(=O)[C@H](Cc1ccccc1)NC(=O)[C@H](Cc1ccccc1)NC(=O)OCc1cccnc1,,22.7,,
CCOC(=O)C(C)SCC(=O)[C@H](Cc1ccccc1)NC(=O)[C@H](Cc1ccccc1)NC(=O)OCc1ccccc1 (some centres undefined),,37,,
CC(C)(C)CC(C)(C)SCC(=O)[C@H](Cc1ccccc1)NC(=O)[C@H](Cc1ccccc1)NC(=O)OCc1ccccc1,,10.4,,
CCOC(=O)CCSCC(=O)[C@H](Cc1ccccc1)NC(=O)[C@H](Cc1ccccc1)NC(=O)OCc1ccccn1,,30.4,,
CCOC(=O)CCSCC(=O)[C@H](Cc1ccccc1)NC(=O)[C@H](Cc1ccccc1)NC(=O)N1CCOCC1,,59.1,,
O=C(N[C@@H](Cc1ccccc1)C(=O)N[C@@H](Cc1ccccc1)C(=O)CSCc1ccccc1)OCc1ccccc1,,44,,
CC(C)(C)SCC(=O)[C@H](Cc1ccccc1)NC(=O)[C@H](Cc1ccccc1)NC(=O)N1CCOCC1,,54.6,,
CCOC(=O)CSCC(=O)[C@H](Cc1ccccc1)NC(=O)[C@H](Cc1ccccc1)NC(=O)OCc1ccccc1,,31.2,,
CC(C)C[C@H](NC(=O)N1CCOCC1)C(=O)N[C@@H](Cc1ccccc1)C(=O)CSC(C)(C)C,,59.7,,
COc1ccc(CSCC(=O)[C@H](Cc2ccccc2)NC(=O)[C@H](Cc2ccccc2)NC(=O)OCc2ccccc2)cc1,,32.4,,
O=C(N[C@@H](Cc1ccccc1)C(=O)N[C@@H](Cc1ccccc1)C(=O)CSCc1ccc(Cl)cc1)OCc1ccccc1,,82.7,,
CC(C)C[C@H](NC(=O)N1CCOCC1)C(=O)N[C@@H](Cc1ccccc1)C(=O)CSCCCc1ccccc1,,131,,
CC(=O)NCCSCC(=O)[C@H](Cc1ccccc1)NC(=O)[C@H](Cc1ccccc1)NC(=O)OCc1ccccc1,,34.3,,
O=C(N[C@@H](Cc1ccccc1)C(=O)N[C@@H](Cc1ccccc1)C(=O)CSC1CCCC1)OCc1ccccc1,,34.3,,
CNC(=O)CSCC(=O)[C@H](Cc1ccccc1)NC(=O)[C@H](Cc1ccccc1)NC(=O)OCc1ccccc1,,15,,
O=C(CSCCCc1ccccc1)[C@H](Cc1ccccc1)NC(=O)[C@H](Cc1ccccc1)NC(=O)N1CCOCC1,,216,,
CC(C)CCSCC(=O)[C@H](Cc1ccccc1)NC(=O)[C@H](Cc1ccccc1)NC(=O)OCc1ccccc1,,30.1,,
CC(C)C[C@H](NC(=O)OCc1ccncc1)C(=O)N[C@@H](Cc1ccccc1)C(=O)CSC(C)(C)C,,14.1,4800,28.8
CC(C)C[C@H](NC(=O)OCc1ccccn1)C(=O)N[C@@H](Cc1ccccc1)C(=O)CSC(C)(C)C,,13.8,,
CC(C)(C)c1ccc(CSCC(=O)[C@H](Cc2ccccc2)NC(=O)[C@H](Cc2ccccc2)NC(=O)OCc2ccccc2)cc1,,22,,
CCOC(=O)CCSCC(=O)[C@H](Cc1ccccc1)NC(=O)[C@H](CC(C)C)NC(=O)N1CCOCC1,,69.6,,

# The next molecules have a lower Ki (Cruzipain) than those just listed; values first:
solubility [1] [µM],Ki (Cruzipain) [nM],Ki (Cathepsin B) [nM],Ki (Procathepsin L) [nM],Structure (SMILES)
288,4.6,,,CC(C)(C)SCC(=O)[C@H](Cc1ccccc1)NC(=O)[C@H](Cc1ccccc1)NC(=O)OCc1cccnc1
,7.8,,,CC(C)C[C@H](NC(=O)OCc1ccccc1)C(=O)N[C@@H](Cc1ccccc1)C(=O)CSC(C)C
378,4.8,,,CC(C)C[C@H](NC(=O)OCc1cccnc1)C(=O)N[C@@H](Cc1ccccc1)C(=O)CSC(C)(C)C
,2.9,42.7,1.5,CCOC(=O)CCSCC(=O)[C@H](Cc1ccccc1)NC(=O)[C@H](Cc1ccccc1)NC(=O)OCc1ccccc1
,1.1,1700,144,CC(C)C[C@H](NC(=O)OCc1cccnc1)C(=O)N[C@@H](CCc1ccccc1)C(=O)CSCCCc1ccccc1
,5.4,,,O=C(N[C@@H](Cc1ccccc1)C(=O)N[C@@H](CCc1ccccc1)C(=O)CSCCCc1ccccc1)OCc1cccnc1 (stereo in doubt; 16d)
,2,45.4,2.8,O=C(N[C@@H](Cc1ccccc1)C(=O)N[C@@H](Cc1ccccc1)C(=O)CSCCCc1ccccc1)OCc1ccccc1
,1.4,600,9.6,CC(C)(C)SCC(=O)[C@H](CCc1ccccc1)NC(=O)[C@H](Cc1ccccc1)NC(=O)OCc1cccnc1
70,2.5,45,1.7,CC(C)(C)SCC(=O)[C@H](Cc1ccccc1)NC(=O)[C@H](Cc1ccccc1)NC(=O)OCc1ccccc1
,0.9,700,28.8,O=C(N[C@@H](Cc1ccccc1)C(=O)N[C@@H](CCc1ccccc1)C(=O)CSCCCc1ccccc1)OCc1cccnc1 (stereo in doubt; 16e)
,4.2,,,O=C(N[C@@H](Cc1ccccc1)C(=O)N[C@@H](Cc1ccccc1)C(=O)CSCCc1ccccc1)OCc1ccccc1
,5.8,,,CCC(C)SCC(=O)[C@H](Cc1ccccc1)NC(=O)[C@H](Cc1ccccc1)NC(=O)OCc1ccccc1 (some centres undefined)
,1,136,4.7,CC(C)C[C@H](NC(=O)OCc1ccccc1)C(=O)N[C@@H](Cc1ccccc1)C(=O)CSCCCc1ccccc1
,4.6,,,CC(C)SCC(=O)[C@H](Cc1ccccc1)NC(=O)[C@H](Cc1ccccc1)NC(=O)OCc1ccccc1
,7.5,,,O=C(N[C@@H](Cc1ccccc1)C(=O)N[C@@H](Cc1ccccc1)C(=O)CSC1CCCCC1)OCc1ccccc1
,5,,,CC(C)(C)CC(C)(CC(C)(C)C)SCC(=O)[C@H](Cc1ccccc1)NC(=O)[C@H](Cc1ccccc1)NC(=O)OCc1ccccc1
,8,,,CCOC(=O)CCSCC(=O)[C@H](Cc1ccccc1)NC(=O)[C@H](CC(C)C)NC(=O)OCc1ccccc1
,5.5,,,O=C(N[C@@H](Cc1ccccc1)C(=O)N[C@@H](Cc1ccccc1)C(=O)CSCCCc1ccccc1)OCc1cccnc1
,1.3,112,7.9,CC(C)C[C@H](NC(=O)OCc1ccccc1)C(=O)N[C@@H](Cc1ccccc1)C(=O)CSC(C)(C)C
,2,1300,44,CC(C)C[C@H](NC(=O)OCc1cccnc1)C(=O)N[C@@H](CCc1ccccc1)C(=O)CSC(C)(C)C
